In ChEMBL document CHEMBL5625173, “Antimycobacterial pyridine carboxamides: From design to in vivo activity” (Eur J Med Chem, 2023):
Converted amounts (≈) assume the structure as drawn. The source made the active and inactive calls. The rule behind the calls is not given here.

Key:
Mycolicibacterium aurum = assay: Antimycobacterial activity against Mycobacterium aurum by alamar blue staining based microplate analysis; assay type: functional
Method in brief: (§1)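 Microplate Alamar Blue assay, one of six mycobacterial strains tested (Mtb H37Rv, Mtb H37Ra, M. kansasii, M. avium, M. smegmatis, M. aurum); value reported as MIC.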

[1] = tested on: Mycobacterium tuberculosis; assay: Antimycobacterial activity against Mycobacterium tuberculosis H37Rv by alamar blue staining based microplate analysis; assay type: functional
Method in brief: (§2)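 Microplate Alamar Blue assay. MIC values read at pH 6.6 (neutral). One acidic-pH test at pH 5.6 is footnoted separately.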

Mycobacterium avium = assay: Antimycobacterial activity against Mycobacterium avium by alamar blue staining based microplate analysis; assay type: functional; method in brief: as §2
Mycobacterium kansasii = assay: Antimycobacterial activity against Mycobacterium kansasii by alamar blue staining based microplate analysis; assay type: functional; method in brief: as §1
[2] = tested on: Mycobacterium tuberculosis; assay: Antimycobacterial activity against Mycobacterium tuberculosis H37Ra by alamar blue staining based microplate analysis; assay type: functional; method in brief: as §2
[3] = tested on: Mycolicibacterium smegmatis; assay: Antimycobacterial activity against Mycobacterium smegmatis by alamar blue staining based microplate analysis; assay type: functional; method in brief: as §1
[4] = Cytotoxicity against human HepG2 cells assessed as inhibition of cell viability; assay type: toxicity, cell-based
[5] = Selectivity index, ratio of IC50 for cytotoxicity against human HepG2 cells to MIC for antimycobacterial activity against Mycobacterium tuberculosis H37Rv; assay type: toxicity, cell-based; conditions: read-out: Selectivity Index
[6] = tested on: Mycobacterium tuberculosis; assay: Antimycobacterial activity against Mycobacterium tuberculosis IZAK by alamar blue staining based microplate analysis; assay type: functional
[7] = Drug metabolism in human liver microsomes assessed as M1 metabolite formation at 90 uM incubated for 3 hrs; assay type: ADME, Microsome
Method in brief: (§3)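 Phase I metabolite identification: ammonium salt of the compound (for solubility) or its lactone, 90 μM, incubated with human liver microsomes for 3 h; metabolites detected by HPLC-MS, positive ion mode, by m/z.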

[8] = Drug metabolism in human liver microsomes assessed as M2 metabolite formation at 90 uM incubated for 3 hrs; assay type: ADME, Microsome; method in brief: as §3
[9] = Metabolic stability in human liver microsomes assessed as intrinsic clearance at 3 uM incubated for 45 mins by HPLC analysis; assay type: ADME, Microsome; conditions: read-out: CLH
Method in brief: (§4)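 Ammonium salt or lactone, 3 μM, incubated with human liver microsomes at physiological pH; reactions stopped at 0, 5, 15, 30 and 45 min and analysed by HPLC-MS; k, t1/2 and intrinsic clearance calculated from the HPLC-MS records.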

[10] = tested on: Mycobacterium tuberculosis; assay: Antimycobacterial activity against Mycobacterium tuberculosis MAT1 by alamar blue staining based microplate analysis; assay type: functional
[11] = Metabolic stability in human liver microsomes assessed as half life at 3 uM incubated for 45 mins by HPLC-MS analysis; assay type: ADME, Microsome; method in brief: as §4
[12] = tested on: Mycobacterium tuberculosis; assay: Antimycobacterial activity against Mycobacterium tuberculosis H37Rv infected in mouse assessed as reduction in colony formation in lungs at 50 mg/kg administered for 28 days; assay type: functional, organism-based; conditions: time 28.0 day
Method in brief: (§5)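 Mice infected intranasally with Mtb H37Rv; infection allowed to develop four weeks. Then dosed for 28 days with sodium salt forms as water solution by gastric tube. Lung and spleen CFU determined and compared with untreated control group.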

[13] = tested on: Mycobacterium tuberculosis; assay: Antimycobacterial activity against Mycobacterium tuberculosis H37Rv infected in mouse assessed as reduction in colony formation in spleen at 50 mg/kg administered for 28 days; assay type: functional, organism-based; conditions: time 28.0 day; method in brief: as §5

| SMILES | MIC (Mycolicibacterium aurum) [µg/mL] | MIC [1] [µg/mL] | MIC (Mycobacterium avium) [µg/mL] | MIC (Mycobacterium kansasii) [µg/mL] | MIC [2] [µg/mL] | MIC [3] [µg/mL] | IC50 [4] [µM] | selectivity ratio [5] | MIC [6] [µg/mL] | Drug metabolism [7] | Drug metabolism [8] | microsomal CLint at 3 µM [9] [µL/min/mg] | MIC [10] [µg/mL] | half-life at 3 µM [11] [h] | Activity [12] | Activity [13] |
| --- | --- | --- | --- | --- | --- | --- | --- | --- | --- | --- | --- | --- | --- | --- | --- | --- |
| O=C(Nc1cncc(Cl)n1)c1ccc2ccccc2n1 | ≥ 125 | > 25 | > 25 | > 25 | ≥ 125 | ≥ 125 | > 25 |  |  |  |  |  |  |  |  |  |
| O=C(Nc1ccc(C(=O)O)c(O)c1)c1ccccn1 | 62.5 (≈ 242 µM) | 1.56 (≈ 6.04 µM) | > 100 | 50 (≈ 194 µM) | 250 (≈ 968 µM) | 15.6 (≈ 60.5 µM) | > 1000 | 166 |  |  |  |  |  |  |  |  |
| NNC(=O)c1ccncc1 [ISONIAZID] | 3.91 (≈ 28.5 µM) | 0.2 (≈ 1.46 µM) | 12.5 (≈ 91.1 µM) | 12.5 (≈ 91.1 µM) | 0.25 (≈ 1.82 µM) | 15.6 (≈ 114 µM) | > 1000 |  |  |  |  |  |  |  |  |  |
| O=C(Nc1ccc(C(=O)O)c(O)c1)c1ccncc1 | ≥ 125 | 3.13 (≈ 12.1 µM) | 100 (≈ 387 µM) | 50 (≈ 194 µM) | ≥ 125 | ≥ 125 | > 1000 | 82.5 |  |  |  |  |  |  |  |  |
| O=C(Nc1cnccn1)c1ccc(Cl)nc1 | ≥ 250 | > 100 | > 100 | > 100 | ≥ 250 | ≥ 250 | > 1000 |  |  |  |  |  |  |  |  |  |
| O=C(Nc1cncc(Cl)n1)c1ccc(Cl)nc1 | ≥ 500 | 100 (≈ 372 µM) | > 100 | > 100 | ≥ 500 | ≥ 500 | > 500 |  |  |  |  |  |  |  |  |  |
| O=C(O)c1ccc(NC(=O)c2cccc(Cl)n2)cc1 | 250 (≈ 904 µM) | > 100 | > 100 | > 100 | 62.5 (≈ 226 µM) | ≥ 500 | > 250 |  |  |  |  |  |  |  |  |  |
| COc1ccnc(C(=O)Nc2cnccn2)c1 | ≥ 250 | > 100 | > 100 | 50 (≈ 217 µM) | ≥ 250 | ≥ 250 | > 250 |  |  |  |  |  |  |  |  |  |
| Cc1cc(C(=O)Nc2ccc(C(=O)O)c(O)c2)cc(O)n1 | ≥ 500 | 6.25 (≈ 21.7 µM) | > 100 | > 100 | ≥ 500 | ≥ 500 | > 1000 | 46.1 |  |  |  |  |  |  |  |  |
| CO[C@H]1/C=C/O[C@@]2(C)Oc3c(C)c(O)c4c(O)c(c(/C=N/N5CCN(C)CC5)c(O)c4c3C2=O)NC(=O)/C(C)=C\C=C\[C@H](C)[C@H](O)[C@@H](C)[C@@H](O)[C@@H](C)[C@H](OC(C)=O)[C@@H]1C [RIFAMPIN] | 0.198 (≈ 0.241 µM) |  |  |  | 0.003 (≈ 0.00365 µM) | 12.5 (≈ 15.2 µM) | > 500 |  |  |  |  |  |  |  |  |  |
| Cc1cc(C(=O)Nc2cnccn2)cc(Cl)n1 | ≥ 500 | > 100 | > 100 | > 100 | ≥ 500 | ≥ 500 | > 250 |  |  |  |  |  |  |  |  |  |
| O=C(Nc1ccc(C(=O)O)c(O)c1)c1ccc2ccccc2n1 | 15.6 (≈ 50.7 µM) | 1.56 (≈ 5.06 µM) | 100 (≈ 324 µM) | 100 (≈ 324 µM) | 31.2 (≈ 101 µM) | 31.2 (≈ 101 µM) | > 1000 | 198 | 6.25 (≈ 20.3 µM) | Metabolite_Detected | Metabolite_Detected | 2.2 | 12.5 (≈ 40.5 µM) | 10.5 |  |  |
| Cc1cc(C(=O)Nc2cnccn2)ccn1 | ≥ 250 | > 100 | > 100 | > 100 | ≥ 250 | ≥ 250 | > 1000 |  |  |  |  |  |  |  |  |  |
| Cc1cc(C(=O)Nc2ccc(C(=O)O)c(O)c2)ccn1 | ≥ 125 | 12.5 (≈ 45.9 µM) | > 100 | > 100 | ≥ 125 | ≥ 125 | > 1000 | 21.8 |  |  |  |  |  |  |  |  |
| COc1ccnc(C(=O)Nc2cncc(Cl)n2)c1 | 250 (≈ 945 µM) | > 100 | > 100 | > 100 | ≥ 500 | ≥ 500 | > 500 |  |  |  |  |  |  |  |  |  |
| O=C(Nc1cnccn1)c1cccc(Cl)n1 | ≥ 500 | > 100 | > 100 | 50 (≈ 213 µM) | ≥ 500 | ≥ 500 | > 250 |  |  |  |  |  |  |  |  |  |
| O=C(Nc1ccc(C(=O)O)c(O)c1)c1ccc(Cl)nc1 | ≥ 250 | 1.56 (≈ 5.33 µM) | 100 (≈ 342 µM) | 12.5 (≈ 42.7 µM) | 125 (≈ 427 µM) | ≥ 250 | > 1000 | 188 |  |  |  |  |  |  | inactive | Active |
